What was measured:
[1] = Chemical stability in phosphate buffer at pH 7.3; type: physicochemical
In short: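 Triesters incubated in aqueous 25 mM phosphate buffer, pH 7.3; hydrolysis products (d4TMP, salicyl alcohol) followed by HPLC to give half-lives.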

[2] = system: Human immunodeficiency virus 1; assay: Antiviral activity against HIV1 in CEM/0 cells; type: functional, organism-based; settings: Human immunodeficiency virus 1, CCRF-CEM
In short: (§1)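 CEM/0 cells at 4 × 10^5 cells/mL infected with HIV (HIV-1, or HIV-2 strain ROD) at ~100 CCID50 per mL; virus stocks from infected MT-4 cell supernatants. Mixed 1:1 with compound dilutions, 4-5 days; giant cell formation scored microscopically. EC50, means of two to three independent experiments.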

[3] = system: Human immunodeficiency virus 2; assay: Antiviral activity against HIV2 ROD in CEM/0 cells; type: functional, organism-based; settings: Human immunodeficiency virus 2, ROD, CCRF-CEM; in short: as §1
[4] = system: Human immunodeficiency virus 2; assay: Antiviral activity against HIV2 ROD in CEM/TK- cells; type: functional, organism-based; settings: Human immunodeficiency virus 2, ROD
In short: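 Thymidine kinase-deficient CEM/TK- cells at 4 × 10^5 cells/mL infected with HIV-2 (ROD, MT-4-grown stock) at ~100 CCID50/mL; mixed 1:1 with compound dilutions; giant cell formation scored microscopically after 4-5 days. EC50 as means of two to three independent experiments.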

[5] = Hydrolysis half life in CEM cell extracts at pH 6.9; type: ADME; settings: human, CEM (CCRF-CEM) cell extracts
[6] = Hydrolysis half life in […]/FCS medium at pH 7.6; type: ADME; settings: cattle, […]/FCS culture medium
In short: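 Incubated in RPMI-1640 culture medium with 10% heat-inactivated fetal calf serum, pH 7.6; cleavage products followed by HPLC to derive half-lives.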

[7] = Hydrolysis half life in human serum at pH 6.8; type: ADME, cell-free
In short: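 Incubation in human serum pooled from hospital blood samples, pH 6.8, without acetic acid stop; products analysed by HPLC; half-life determined.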

Row | Structure (SMILES) | half-life [1] | EC50 [2] | EC50 [3] | EC50 [4] | half-life [5] | half-life [6] | half-life [7]
1 | Cc1cn([C@H]2C=C[C@@H](COP3(=O)OCc4cc(Br)ccc4O3)O2)c(=O)[nH]c1=O (stereo partly specified) | 52.8 min | 140 nM | 260 nM | 15 µM | – | – | –
2 | Cc1cn([C@H]2C=C[C@@H](COP3(=O)OCc4cc(C=O)cc(C(C)(C)C)c4O3)O2)c(=O)[nH]c1=O (stereo partly specified) | 57 min | 450 nM | 600 nM | 17.5 µM | – | – | –
3 | Cc1cn([C@H]2C=C[C@@H](COP3(=O)OCc4cc(CCC(=O)OCOC(=O)C(C)C)ccc4O3)O2)c(=O)[nH]c1=O (stereo partly specified) | 234 min | 260 nM | 600 nM | 1.73 µM | 54 min | – | –
4 | Cc1cn([C@H]2C=C[C@@H](COP3(=O)OCc4cc(C=O)ccc4O3)O2)c(=O)[nH]c1=O (stereo partly specified) | 10.8 min | 410 nM | 150 nM | 5 µM | – | – | –
5 | Cc1cc(C=O)cc2c1OP(=O)(OC[C@@H]1C=C[C@H](n3cc(C)c(=O)[nH]c3=O)O1)OC2 (stereo partly specified) | 21 min | – | – | – | – | – | –
6 | Cc1cn([C@H]2C=C[C@@H](COP3(=O)OCc4cc(CCC(=O)OCOC(=O)C(C)(C)C)ccc4O3)O2)c(=O)[nH]c1=O (stereo partly specified) | 336 min | 230 nM | 330 nM | 0.7 µM | 22.8 min | – | –
7 | Cc1cn([C@H]2C=C[C@@H](COP3(=O)OCc4cc([N+](=O)[O-])ccc4O3)O2)c(=O)[nH]c1=O (stereo partly specified) | – | 290 nM | 400 nM | 40 µM | – | – | –
8 | Cc1cn([C@H]2C=C[C@@H](COP3(=O)OCc4cccc(C(C)(C)C)c4O3)O2)c(=O)[nH]c1=O (stereo partly specified) | 4380 min | 180 nM | 650 nM | 0.33 µM | – | – | –
9 | Cc1cccc2c1OP(=O)(OC[C@@H]1C=C[C@H](n3cc(C)c(=O)[nH]c3=O)O1)OC2 (stereo partly specified) | 1050 min | 60 nM | 70 nM | 0.05 µM | 870 min | – | –
10 | CC(=O)OC(OC(C)=O)c1cc2c(c(C(C)(C)C)c1)OP(=O)(OC[C@@H]1C=C[C@H](n3cc(C)c(=O)[nH]c3=O)O1)OC2 (stereo partly specified) | 420 min | 320 nM | 750 nM | 3 µM | 7.2 min | 282 min | 522 min
11 | CC(=O)OC(OC(C)=O)c1ccc2c(c1)COP(=O)(OC[C@@H]1C=C[C@H](n3cc(C)c(=O)[nH]c3=O)O1)O2 (stereo partly specified) | 72 min | 420 nM | 400 nM | 10.5 µM | 4.8 min | 54 min | 90 min
12 | CC(=O)OC(OC(C)=O)c1cc(C)c2c(c1)COP(=O)(OC[C@@H]1C=C[C@H](n3cc(C)c(=O)[nH]c3=O)O1)O2 (stereo partly specified) | 138 min | – | – | – | 4.8 min | 90 min | 216 min
13 | Cc1cn([C@H]2C=C[C@@H](CO)O2)c(=O)[nH]c1=O [STAVUDINE] | – | 480 nM | 630 nM | 47.5 µM | – | – | –
